Measured values gathered from unrelated publications.
gyrA: DNA gyrase subunit A (gyrA, Escherichia coli K-12, UniProt P0AES4)
gag-pol reverse transcriptase: Gag-Pol polyprotein, reverse transcriptase (gag-pol, Human immunodeficiency virus 1, UniProt P03366)
EP300: Histone acetyltransferase p300 (EP300, Homo sapiens, UniProt Q09472)
PRMT6: Protein arginine N-methyltransferase 6 (PRMT6, Homo sapiens, UniProt Q96LA8)

CC(C)Oc1c(NC(=O)c2ccc(NC(=O)[C@H](CC(N)=O)NC(=O)c3ccc(NC(=O)c4ccc(C#N)cc4)cc3)cc2)ccc(C(=O)Nc2ccncc2)c1O — IC50 (gyrA; enzyme activity; inhibitor): 900 nM
N#Cc1ccc(Nc2nc(N)cc(Oc3c(F)cc(-c4ccccc4C#N)cc3F)n2)cc1 — IC50 (gag-pol reverse transcriptase; enzyme activity; inhibitor): 30 nM
CCCCCCCCCCCCCCCc1cccc(O)c1C(=O)O — IC50 (EP300; enzyme activity; inhibitor; radiometric): > 200000 nM
COc1ccc(S(=O)(=O)NCCCCCNC(=O)c2[nH]c3ccc(Cl)cc3c2S(=O)(=O)c2cc(C)cc(C)c2)cc1 — IC50 (gag-pol reverse transcriptase; enzyme activity; inhibitor; ELISA): 160 nM
N#Cc1ccc(Nc2nc(N)cc(Oc3ccc(-c4ccc(C#N)cc4)cc3C(F)(F)F)n2)cc1 — IC50 (gag-pol reverse transcriptase; enzyme activity; inhibitor): 70 nM
O=C1N=C(Nc2ccccc2)S/C1=C\c1ccccc1OCc1cn(Cc2ccccc2Br)nn1 — IC50 (Aldo-keto reductase family 1 member A1 (AKR1A1, Homo sapiens, UniProt P14550); enzyme activity; inhibitor; absorbance; pH 6.2): 62000 nM
CCCS(=O)(=O)Nc1ccc(F)c(C(=O)c2c[nH]c3ncc(Br)cc23)c1F — IC50 (Dual specificity mitogen-activated protein kinase kinase 6 (MAP2K6, Homo sapiens, UniProt P52564); enzyme activity; inhibitor; ADP detection): 2500 nM
CCCCN1/C(=C/C=C(Br)/C=C/C2=[N+](CCCC)c3ccc(Br)cc3C2(C)C)C(C)(C)c2cc(Br)ccc21 — IC50 (PRMT6; enzyme activity; inhibitor; radiometric): 2430 nM
COc1ccc(S(=O)(=O)ON=C2C=C(C)C(=O)C(C)=C2)cc1 — IC50 (EP300; enzyme activity; inhibitor; radiometric): 128000 nM
COc1cc(C(=O)Nc2ccc(C(=O)N[C@@H](CC(N)=O)C(=O)Nc3ccc(C(=O)Nc4ccc(C(=O)Nc5ccc(C(=O)O)cc5)c(O)c4OC(C)C)cc3)cc2)ccc1C#N — IC50 (gyrA; enzyme activity; inhibitor): 1800 nM
Cc1cc(C)cc(S(=O)(=O)c2c(C(=O)NCCCNS(=O)(=O)c3ccc(Cl)cc3)[nH]c3ccc(Cl)cc23)c1 — IC50 (gag-pol reverse transcriptase; enzyme activity; inhibitor; ELISA): 78 nM
N#C/C(=C\c1cccn1S(=O)(=O)c1ccccc1)S(=O)(=O)c1ccccc1 — IC50 (Protein phosphatase methylesterase 1 (Homo sapiens, UniProt Q9Y570); enzyme activity; inhibitor): > 20000 nM
COc1ccc2c(Oc3ccc4c(C(=O)Nc5ccccc5N)cccc4c3)ccnc2c1 — IC50 (Insulin-like growth factor 1 receptor (IGF1R, Homo sapiens, UniProt P08069); enzyme activity; inhibitor): > 500 nM
COc1ccc(-c2oc3ncnc(NCc4ccccc4)c3c2-c2ccc(OC)cc2)cc1 — IC50 (Receptor tyrosine-protein kinase erbB-2 (ERBB2, Homo sapiens, UniProt P04626, D769Y); enzyme activity; inhibitor; radiometric): 790 nM
Cc1ccc(C(=O)Nc2ccc(S(=O)(=O)O)c3cc(S(=O)(=O)O)cc(S(=O)(=O)O)c23)cc1NC(=O)c1cccc(NC(=O)Nc2cccc(C(=O)Nc3cc(C(=O)Nc4ccc(S(=O)(=O)O)c5cc(S(=O)(=O)O)cc(S(=O)(=O)O)c45)ccc3C)c2)c1 — IC50 (P2X purinoceptor 2 (P2RX2, Homo sapiens, UniProt Q9UBL9); calcium signal; antagonist): 22500 nM
CC[C@@H](C(=O)Nc1ccc(C(N)=O)c(F)c1)n1cc(OC)c(-c2cc(Cl)ccc2-n2cc(C(F)(F)F)nn2)cc1=O — IC50 (Plasminogen (PLG, Homo sapiens, UniProt P00747); enzyme activity; inhibitor): 2100 nM
Cc1cnc(-c2ccc(-c3ccc(NC(=O)Nc4c(F)cc(F)cc4F)cc3F)c3c2C(=O)NC3)[nH]1 — IC50 (STE20-like serine/threonine-protein kinase (SLK, Homo sapiens, UniProt Q9H2G2); enzyme activity; inhibitor): 14.3 nM
CC(C)Oc1c(NC(=O)c2ccc(NC(=O)[C@H](CC(N)=O)NC(=O)c3ccc(NC(=O)c4cc(C#N)cn4C)cc3)cc2)ccc(C(=O)Nc2ccc(C(=O)O)cc2)c1O — IC50 (gyrA; enzyme activity; inhibitor): 700 nM
CNC(=O)c1ccccc1Nc1cc(Nc2cc(C)c(C3CCN(CCCCCCNC(=O)COc4cccc5c4C(=O)N(C4CCC(=O)NC4=O)C5=O)CC3)cc2OC(C)C)ncc1C(F)(F)F (centres unmarked) — IC50 (Protein-tyrosine kinase 2-beta (PTK2B, Homo sapiens, UniProt Q14289); enzyme activity; inhibitor): 296 nM
Cc1cc(C)cc(S(=O)(=O)c2c(C(=O)NCCNS(=O)(=O)c3cccs3)[nH]c3ccc(Cl)cc23)c1 — IC50 (gag-pol reverse transcriptase; enzyme activity; inhibitor; ELISA): 140 nM
N#Cc1ccc(Nc2nc(N)cc(Oc3ccc(-c4ccc(C#N)c(C#N)c4)cc3)n2)cc1 — IC50 (gag-pol reverse transcriptase; enzyme activity; inhibitor): 770 nM
O=C(Nc1cccc2[nH]ccc12)c1ccc(F)cc1 — IC50 (Alpha-synuclein, monomer (SNCA, Homo sapiens, UniProt P37840); amyloid aggregation; inhibitor; fluorescence): ~11600 nM
N#Cc1ccc(Nc2nc(N)cc(Oc3ccc(-c4ccc(C#N)cc4)c(C(F)(F)F)c3)n2)cc1 — IC50 (gag-pol reverse transcriptase; enzyme activity; inhibitor): 90 nM
Cc1cc(C)cc(S(=O)(=O)c2c(C(=O)NCCCCNS(=O)(=O)c3ccccc3)[nH]c3ccc(Cl)cc23)c1 — IC50 (gag-pol reverse transcriptase; enzyme activity; inhibitor; ELISA): 130 nM
N#Cc1ccc(Nc2nc(N)cc(Oc3c(F)cc(-c4ccccc4F)cc3F)n2)cc1 — IC50 (gag-pol reverse transcriptase; enzyme activity; inhibitor): 40 nM
C=CC(=O)Nc1cc(Nc2nccc(Nc3cc(Cl)c(F)cc3C(C)(C)O)n2)c(OC)cc1N1CC[C@@H](N(C)C)C1 — IC50 (Receptor tyrosine-protein kinase erbB-2 (ERBB2, Homo sapiens, UniProt P04626); enzyme activity; inhibitor; with preincubation): 392 nM
CC(C)Oc1c(NC(=O)c2ccc(NC(=O)[C@H](CC(N)=O)NC(=O)c3ccc(NC(=O)c4ccc(NC(=O)c5ccc([N+](=O)[O-])cc5)cc4)cc3)cc2)ccc(C(=O)Nc2ccc(C(=O)O)cc2)c1O — IC50 (gyrA; enzyme activity; inhibitor): 2500 nM
Cc1nccc2c1c(=O)n(C)c1cc(OC[C@@H](N)CC(C)C)c(C#N)cc21 — IC50 (Alpha-2A adrenergic receptor (ADRA2A, Homo sapiens, UniProt P08913); cell-free assay): > 30000 nM
CCOC(=O)N1CCC(CN(Cc2ccc(Cl)cc2)Cc2ccc([N+](=O)[O-])s2)C1 (centres unmarked) — IC50 (Oxysterols receptor LXR-alpha (NR1H3, Homo sapiens, UniProt Q13133); ligand displacement; radioligand): 13000 nM
N#Cc1ccc(Nc2nc(N)cc(Oc3ccc(-c4ccccc4)cc3F)n2)cc1 — IC50 (gag-pol reverse transcriptase; enzyme activity; inhibitor): 160 nM
Cc1cc(C)cc(S(=O)(=O)c2c(C(=O)NCCCCNS(=O)(=O)c3cccs3)[nH]c3ccc(Cl)cc23)c1 — IC50 (gag-pol reverse transcriptase; enzyme activity; inhibitor; ELISA): 190 nM
CC(C)Oc1c(NC(=O)c2ccc(NC(=O)[C@H](CC(N)=O)NC(=O)c3ccc(NC(=O)c4ccc(C#N)c(F)c4)cc3)cc2)ccc(C(=O)Nc2ccc(C(=O)O)cc2)c1O — IC50 (gyrA; enzyme activity; inhibitor): 400 nM
Cc1cc(C)cc(S(=O)(=O)c2c(C(=O)NCCCCCNS(=O)(=O)c3cccs3)[nH]c3ccc(Cl)cc23)c1 — IC50 (gag-pol reverse transcriptase; enzyme activity; inhibitor; ELISA): 220 nM
CC(C)Oc1c(NC(=O)c2ccc(NC(=O)[C@H](CC(N)=O)NC(=O)c3ccc(NC(=O)c4ccc(N)cc4)cc3)cc2)ccc(C(=O)Nc2ccc(C(=O)O)cc2)c1O — IC50 (gyrA; enzyme activity; inhibitor): 26800 nM
N#Cc1ccc(Nc2nc(N)cc(Oc3ccc(-c4ccc(C#N)cc4)c(F)c3)n2)cc1 — IC50 (gag-pol reverse transcriptase; enzyme activity; inhibitor): 50 nM
Cc1cc(C)cc(S(=O)(=O)c2c(C(=O)NCCCCCNS(=O)(=O)c3ccc(F)cc3)[nH]c3ccc(Cl)cc23)c1 — IC50 (gag-pol reverse transcriptase; enzyme activity; inhibitor; ELISA): 150 nM
N#Cc1ccc(Nc2nc(N)cc(Oc3ccc(-c4ccccc4F)cc3)n2)cc1 — IC50 (gag-pol reverse transcriptase; enzyme activity; inhibitor): 260 nM
CC(C)Oc1c(NC(=O)c2ccc(NC(=O)[C@H](CC(N)=O)NC(=O)c3ccc(NC(=O)c4ccc(C#N)cc4)cc3)cc2)ccc(C(=O)O)c1O — IC50 (gyrA; enzyme activity; inhibitor): 9400 nM
Cc1cc(C)cc(S(=O)(=O)c2c(C(=O)NCCCCNS(=O)(=O)c3ccc([N+](=O)[O-])cc3)[nH]c3ccc(Cl)cc23)c1 — IC50 (gag-pol reverse transcriptase; enzyme activity; inhibitor; ELISA): 150 nM
CC(C)Oc1c(NC(=O)c2ccc(NC(=O)[C@H](CC(N)=O)NC(=O)c3ccc(NC(=O)c4ccc(C#N)c(Cl)c4)cc3)cc2)ccc(C(=O)Nc2ccc(C(=O)O)cc2)c1O — IC50 (gyrA; enzyme activity; inhibitor): 100 nM
CCCCN1/C(=C/C=C/c2sc3ccc(Br)cc3[n+]2CCCC)Sc2ccc(Br)cc21 — IC50 (PRMT6; enzyme activity; inhibitor; radiometric): 3150 nM
